# Test results as given in article PMC4371900 (International Journal of Nanomedicine, 2015).
# Tests used:
# [1] = Cytostatic assay; assay type: cell-based; details: human, Huh 5-2 cells
# Summary of the method: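 Huh 7 cells carrying subgenomic HCV replicon (Huh 5-2) were seeded at 5·10^3 cells/well in complete DMEM with G418. After 24 h, serial dilutions of test compound (free or γ-CD complex) were added in complete DMEM without G418. Cells proliferated 3 days at 37°C. Cell number was read by CellTiter 96 AQueous One.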
# [2] = test system: genotype 1b Con1 HCV sub-genomic replicon (Huh 5-2 cells); assay: Antiviral assay with Huh 5-2 cells; assay type: cell-based, hepatitis C virus
smiles,measurement,setting,value
"OC[C@H]1O[C@@H]2O[C@H]3[C@H](O)[C@@H](O)[C@@H](O[C@H]4[C@H](O)[C@@H](O)[C@@H](O[C@H]5[C@H](O)[C@@H](O)[C@@H](O[C@H]6[C@H](O)[C@@H](O)[C@@H](O[C@H]7[C@H](O)[C@@H](O)[C@@H](O[C@H]8[C@H](O)[C@@H](O)[C@@H](O[C@H]9[C@H](O)[C@@H](O)[C@@H](O[C@H]1[C@H](O)[C@H]2O)O[C@@H]9CO)O[C@@H]8CO)O[C@@H]7CO)O[C@@H]6CO)O[C@@H]5CO)O[C@@H]4CO)O[C@@H]3CO [γ-CD, γ-cyclodextrin]",viability at 3 days,[1],100%
same,luminescence,[2]; control tests with compound-free γ-CD (data not shown),100%
same,antiviral activity in cell assays,"[2]; delivered alone, free in solution",did not show antiviral activity
